Results of several laboratories.
Protocols differ between the studies behind these lines.
Target: Inhibitor of nuclear factor kappa-B kinase subunit beta (IKBKB, Homo sapiens, UniProt O14920)
Sequence (O14920 1-756, as in one of the studies): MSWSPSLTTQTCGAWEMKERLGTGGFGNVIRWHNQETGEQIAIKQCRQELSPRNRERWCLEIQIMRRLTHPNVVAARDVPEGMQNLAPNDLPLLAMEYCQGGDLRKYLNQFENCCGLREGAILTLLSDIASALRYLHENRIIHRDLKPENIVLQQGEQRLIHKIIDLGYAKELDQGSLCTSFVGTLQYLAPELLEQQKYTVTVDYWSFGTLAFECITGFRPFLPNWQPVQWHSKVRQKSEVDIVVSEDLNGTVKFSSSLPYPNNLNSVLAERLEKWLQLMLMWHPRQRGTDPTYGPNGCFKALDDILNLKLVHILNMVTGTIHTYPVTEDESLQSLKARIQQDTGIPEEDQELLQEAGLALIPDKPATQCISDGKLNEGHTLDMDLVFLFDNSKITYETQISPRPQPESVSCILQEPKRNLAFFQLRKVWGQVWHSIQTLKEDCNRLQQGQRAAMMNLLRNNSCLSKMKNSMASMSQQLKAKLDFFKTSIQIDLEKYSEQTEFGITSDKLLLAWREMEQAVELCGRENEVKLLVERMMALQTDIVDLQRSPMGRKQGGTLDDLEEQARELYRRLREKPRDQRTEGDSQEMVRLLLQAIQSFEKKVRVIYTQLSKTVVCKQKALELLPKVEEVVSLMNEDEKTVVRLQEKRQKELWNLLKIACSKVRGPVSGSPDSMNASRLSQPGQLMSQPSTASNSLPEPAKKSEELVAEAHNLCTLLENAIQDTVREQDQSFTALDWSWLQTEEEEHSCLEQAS

`C=CC(=O)N1CCC[C@@H](n2nc(-c3ccc(Oc4ccccc4)cc3)c3c(N)ncnc32)C1` has an inhibition of 30% (enzyme activity, inhibitor; 1 µM).
The remaining binding of `CN1CCN(C(=O)c2ccc(NC(=O)Nc3ccc(N(C)c4ccnc(Nc5ccc(CS(C)(=O)=O)cc5)n4)cc3)cc2)CC1` is reported as 70% (binding, competition with immobilised ligand; 1 µM).
For `N#Cc1ccc(NC(=O)Nc2ccccc2)cc1`, the remaining binding was 100% (cell-free assay, competition with immobilised ligand; 25 µM).
The remaining signal of `C#Cc1cnc(Nc2ccnc(CO)c2)nc1Nc1ccccc1S(C)(=O)=NC#N` (centres unmarked) is reported as 97% (cell-free assay; 1 µM).
The remaining binding of `Cc1ccc(NC(=O)c2ccnc(C(F)(F)F)c2)cc1-c1cc(OCCO)nc(N2CCOCC2)c1` is reported as 97% (binding, competition with immobilised ligand; 1 µM).
With `CCCCC(=O)Nc1ccc(-c2ccc3ncn(CCC)c(=O)c3c2)cn1` the remaining binding was 100% (binding, competition with immobilised ligand; 0.5 µM).
`CO[C@@H]1[C@H](N(C)C(=O)c2ccccc2)C[C@H]2O[C@]1(C)n1c3ccccc3c3c4c(c5c6ccccc6n2c5c31)C(=O)NC4` has an inhibition of 13% (enzyme activity, inhibitor; 1 µM).
`COc1ccc2oc(-c3ccc4nc(N)oc4c3)c/c(=N\c3ccccc3NC(=O)CCN)c2c1` has a remaining binding of 102% (binding; 1 µM).
